Here are results for 24 molecules from ChEMBL document CHEMBL3861992 (Bioorg Med Chem Lett, 2016).

Activity calls are given as the source filed them. The rule behind the calls is not given here.

Sequence of Amyloid-beta precursor protein (P05067 whole entry, the tested form may be a part): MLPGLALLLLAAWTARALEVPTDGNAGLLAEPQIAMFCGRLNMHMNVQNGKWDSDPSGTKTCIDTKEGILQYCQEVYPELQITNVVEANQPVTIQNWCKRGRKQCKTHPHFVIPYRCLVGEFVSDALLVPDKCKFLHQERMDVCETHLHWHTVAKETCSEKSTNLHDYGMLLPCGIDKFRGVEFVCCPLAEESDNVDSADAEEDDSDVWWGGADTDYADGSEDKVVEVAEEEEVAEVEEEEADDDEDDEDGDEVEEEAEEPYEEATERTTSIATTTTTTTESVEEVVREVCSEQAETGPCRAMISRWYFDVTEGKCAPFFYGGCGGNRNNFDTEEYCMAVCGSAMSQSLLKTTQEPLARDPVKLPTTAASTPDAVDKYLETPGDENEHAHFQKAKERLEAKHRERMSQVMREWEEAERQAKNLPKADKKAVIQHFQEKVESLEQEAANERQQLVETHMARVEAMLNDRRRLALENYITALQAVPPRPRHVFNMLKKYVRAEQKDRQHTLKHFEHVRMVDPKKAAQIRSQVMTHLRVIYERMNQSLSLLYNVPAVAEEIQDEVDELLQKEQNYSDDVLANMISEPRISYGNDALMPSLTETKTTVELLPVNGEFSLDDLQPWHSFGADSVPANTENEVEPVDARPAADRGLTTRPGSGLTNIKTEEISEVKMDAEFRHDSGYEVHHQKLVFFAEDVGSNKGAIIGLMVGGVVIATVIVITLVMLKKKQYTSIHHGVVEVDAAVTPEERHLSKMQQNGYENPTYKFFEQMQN

One series has as its target Amyloid-beta precursor protein (Homo sapiens, UniProt P05067). As to the kind of experiment: Inhibition of amyloid beta (1 to 42 residues) (unknown origin) aggregation after 24 hrs by thioflavin T fluorescence assay.
Conditions: not given
Regarding `COc1ccc(/C=C/C(=O)CC(=O)/C=C/c2ccc(O)c(OC)c2)cc1O`, the IC50 stood at 2100 nM.
In turn, `COc1cc(OCc2ccccc2)ccc1/C=C/C(=O)CC(=O)/C=C/c1ccc2cc[nH]c2c1` displayed a half-inhibitory concentration (IC50) of 5400 nM.
Take `COc1cc(/C=C/C(=O)CC(=O)/C=C/c2ccc3ccccc3c2)ccc1O`: the IC50 came out at 590 nM.
With `COc1cc(O)cc(/C=C/C(=O)CC(=O)/C=C/c2ccc(O)c(OC)c2)c1`, the half-maximal inhibitory concentration (IC50) was 1100 nM.
In the case of `COc1cc(O)ccc1/C=C/C(=O)CC(=O)/C=C/c1ccc(O)cc1OC`, the IC50 is 4600 nM.
In turn, `COc1cc(/C=C/C(=O)CC(=O)/C=C/c2cccnc2)ccc1O` gave an IC50 greater than 10000 nM.
Still for that read-out and setting: under `COc1ccc(O)c(/C=C/C(=O)CC(=O)/C=C/c2ccc(O)c(OC)c2)c1` stands 1800 nM; under `COc1ccc(/C=C/C(=O)CC(=O)/C=C/c2ccc3cc[nH]c3c2)c(OC)c1`, 610 nM; under `COc1ccc(/C=C/C(=O)CC(=O)/C=C/c2ccc(O)c(OC)c2)c(O)c1`, 930 nM.
Same read-out and setting: under `COc1cc(/C=C/C(=O)CC(=O)/C=C/c2ccccc2)ccc1O` stands 2200 nM; under `CN(C)c1ccc2nc3ccc(=[N+](C)C)cc-3sc2c1` [METHYLENE BLUE ANHYDROUS], 500 nM.
`COc1cc(O)ccc1/C=C/C(=O)CC(=O)/C=C/c1ccc2cc[nH]c2c1`: the IC50 was determined as 520 nM.
`COc1cc(/C=C/C(=O)CC(=O)/C=C/c2ccc3c(c2)OCO3)ccc1O` had an IC50 of 3700 nM.
In turn, `COc1cc(OCc2ccccn2)ccc1/C=C/C(=O)CC(=O)/C=C/c1ccc2cc[nH]c2c1` displayed an IC50 of 470 nM.
Regarding `COc1cc(OCc2ccccn2)ccc1/C=C/c1cc(/C=C/c2ccc3cc[nH]c3c2)[nH]n1`, the IC50 was 1200 nM.
`COc1cc(/C=C/C(=O)CC(=O)/C=C/c2ccc3cc[nH]c3c2)ccc1O` yielded an IC50 of 420 nM.
As for `COc1cc(/C=C/C(=O)CC(=O)/C=C/c2cccc(O)c2OC)ccc1O`, the IC50 amounted to 1900 nM.
In the case of `COc1cc(/C=C/C(=O)CC(=O)/C=C/c2ccco2)ccc1O`, the half-maximal inhibitory concentration (IC50) turned out to be 760 nM.
Still for that read-out and setting: under `COc1cc(/C=C/C(=O)CC(=O)/C=C/c2c(O)cccc2OC)ccc1O` stands 1600 nM; under `COc1cc(/C=C/C(=O)CC(=O)/C=C/c2cccc(OC)c2O)ccc1O`, 5400 nM.
As for `COc1cc(/C=C/C(=O)CC(=O)/C=C/c2cc(O)ccc2OC)ccc1O`, half-maximal inhibition (IC50) was put at 1300 nM.
In turn, `COc1cc(OCC2CCCO2)ccc1/C=C/C(=O)CC(=O)/C=C/c1ccc2cc[nH]c2c1` (stereo not drawn) gave an IC50 of 2500 nM.
Turning to `COc1cc(/C=C/C(=O)CC(=O)/C=C/c2ccc(O)cc2OC)ccc1O`, it took 920 nM to reach half-maximal inhibition (IC50).

System in another series: not listed separately
As to the kind of experiment: Drug uptake in Sprague-Dawley rat plasma at 5 mg/kg, iv up to 3 hrs by LC-MS/MS analysis. Format: ADME, organism-based. The note with it: in vivo. In outline:
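SD rats given 5 mg/kg intravenously; plasma concentrations sampled up to 3 h post-dose. Mean ± SD, n = 3.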
Regarding `COc1cc(OCc2ccccn2)ccc1/C=C/c1cc(/C=C/c2ccc3cc[nH]c3c2)[nH]n1`, the Drug uptake result is on record as “Active”.

System in the next series: not listed separately
As to the kind of experiment: Plasma concentration in Sprague-Dawley rat at 50 mg/kg, po after 3 hrs by LC-MS/MS analysis. Type of series: ADME, organism-based.
Conditions: not given
In outline:
(§1)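 SD rats dosed orally at 50 mg/kg; plasma drug levels followed up to 3 h. Mean ± SD, n = 3.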
On to `COc1cc(OCc2ccccn2)ccc1/C=C/c1cc(/C=C/c2ccc3cc[nH]c3c2)[nH]n1`, for which the concentration at 3 h was 466 ng/mL.

System in a further series: not listed separately
As to the kind of experiment: Drug uptake in Sprague-Dawley rat brain at 50 mg/kg, po after 3 hrs by LC-MS/MS analysis. Type of series: ADME, organism-based. The following applies: read-out: Drug uptake. A digest of the protocol: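 Brains collected from SD rats 3 h after a 50 mg/kg oral dose; tissue drug concentration measured per g tissue. Mean ± SD, n = 3.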
On to `COc1cc(OCc2ccccn2)ccc1/C=C/C(=O)CC(=O)/C=C/c1ccc2cc[nH]c2c1`, for which the concentration at 3 h amounted to 1 ng/g.
For `COc1cc(OCc2ccccn2)ccc1/C=C/c1cc(/C=C/c2ccc3cc[nH]c3c2)[nH]n1`, the concentration at 3 h is 276 ng/g.
Same read-out and setting: under `COc1cc(/C=C/C(=O)CC(=O)/C=C/c2ccc(O)c(OC)c2)ccc1O` [CURCUMIN] stands 13 ng/g.

The next series deals with Mus musculus. As to the kind of experiment: In vivo inhibition of human tau aggregation in JNPL3 human tau P301L transgenic mouse model assessed as reduction in amount of sarkosyl-insoluble tau in brain at 20 to 40 mg/kg/day, po for 4 weeks by ELISA. Type of series: functional, organism-based.
Conditions: not given
Regarding `COc1cc(OCc2ccccn2)ccc1/C=C/c1cc(/C=C/c2ccc3cc[nH]c3c2)[nH]n1`, the inhibition result is “Active”.

System in the next series: not listed separately
As to the kind of experiment: Tmax in mouse. Format: ADME, organism-based. The note with it: in vivo.
For `COc1cc(OCc2ccccn2)ccc1/C=C/c1cc(/C=C/c2ccc3cc[nH]c3c2)[nH]n1`, the Tmax was found to be 6 h.

System in a further series: not listed separately
As to the kind of experiment: Cmax in Sprague-Dawley rat at 50 mg/kg, po after 30 mins by LC-MS/MS analysis. Format: ADME, organism-based. The arrangement: dose 50 mg/kg, route oral. The note with it: in vivo. In outline:
as §1
Molecule `COc1cc(OCc2ccccn2)ccc1/C=C/C(=O)CC(=O)/C=C/c1ccc2cc[nH]c2c1` had a Cmax of 5.7 ng/mL.

In a further series the target is Microtubule-associated protein tau (Homo sapiens, UniProt P10636). As to the kind of experiment: Inhibition of recombinant human TAU three-repeat microtubule-binding domain aggregation expressed in Escherichia coli after 16 hrs by thioflavin T fluorescence assay.
Sequence of Microtubule-associated protein tau (P10636 whole entry, the tested form may be a part): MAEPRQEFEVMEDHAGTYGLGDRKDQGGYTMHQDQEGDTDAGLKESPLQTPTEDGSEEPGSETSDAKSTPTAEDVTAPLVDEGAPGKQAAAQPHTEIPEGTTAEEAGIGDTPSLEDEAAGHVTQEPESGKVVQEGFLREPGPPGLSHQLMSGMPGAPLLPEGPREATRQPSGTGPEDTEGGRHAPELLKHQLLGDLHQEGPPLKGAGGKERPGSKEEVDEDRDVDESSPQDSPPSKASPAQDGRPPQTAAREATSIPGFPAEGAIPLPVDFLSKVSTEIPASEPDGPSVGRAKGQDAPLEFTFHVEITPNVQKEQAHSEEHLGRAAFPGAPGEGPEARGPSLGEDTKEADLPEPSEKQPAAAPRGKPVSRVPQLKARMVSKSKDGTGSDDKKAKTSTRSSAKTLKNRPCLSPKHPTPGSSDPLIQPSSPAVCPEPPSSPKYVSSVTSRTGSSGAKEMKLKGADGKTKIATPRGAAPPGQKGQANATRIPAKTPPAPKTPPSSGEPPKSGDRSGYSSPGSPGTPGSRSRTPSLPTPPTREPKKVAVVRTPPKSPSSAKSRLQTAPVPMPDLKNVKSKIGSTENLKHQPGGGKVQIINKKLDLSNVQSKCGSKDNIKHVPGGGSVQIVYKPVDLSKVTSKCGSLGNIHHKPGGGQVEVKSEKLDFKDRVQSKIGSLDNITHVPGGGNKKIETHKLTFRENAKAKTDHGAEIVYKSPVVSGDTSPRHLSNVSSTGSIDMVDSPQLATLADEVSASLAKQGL
Conditions: not given
Consider `COc1ccc(/C=C/C(=O)CC(=O)/C=C/c2ccc(O)c(OC)c2)cc1O`, for which the IC50 was 520 nM.
For `COc1cc(OCc2ccccc2)ccc1/C=C/C(=O)CC(=O)/C=C/c1ccc2cc[nH]c2c1`, the IC50 turned out to be 610 nM.
Turning to `COc1cc(/C=C/C(=O)CC(=O)/C=C/c2ccc3ccccc3c2)ccc1O`, the IC50 amounted to 420 nM.
Still for that read-out and setting: the figure for `COc1cc(O)cc(/C=C/C(=O)CC(=O)/C=C/c2ccc(O)c(OC)c2)c1` is 320 nM; for `COc1cc(O)ccc1/C=C/C(=O)CC(=O)/C=C/c1ccc(O)cc1OC` it is greater than 10000 nM; for `COc1cc(/C=C/C(=O)CC(=O)/C=C/c2cccnc2)ccc1O` it is greater than 10000 nM.
`COc1ccc(O)c(/C=C/C(=O)CC(=O)/C=C/c2ccc(O)c(OC)c2)c1`: the IC50 is 920 nM.
As for `COc1ccc(/C=C/C(=O)CC(=O)/C=C/c2ccc3cc[nH]c3c2)c(OC)c1`, the IC50 turned out to be 700 nM.
Turning to `COc1ccc(/C=C/C(=O)CC(=O)/C=C/c2ccc(O)c(OC)c2)c(O)c1`, the IC50 worked out at 1400 nM.
Take `COc1cc(/C=C/C(=O)CC(=O)/C=C/c2ccccc2)ccc1O`: the IC50 amounted to 1400 nM.
With `COc1cc(O)ccc1/C=C/C(=O)CC(=O)/C=C/c1ccc2cc[nH]c2c1`, the IC50 came out at 230 nM.
As to `COc1cc(/C=C/C(=O)CC(=O)/C=C/c2ccc3c(c2)OCO3)ccc1O`, the IC50 was 1200 nM.
Regarding `COc1cc(OCc2ccccn2)ccc1/C=C/C(=O)CC(=O)/C=C/c1ccc2cc[nH]c2c1`, the IC50 amounted to 330 nM.
For the molecule `COc1cc(OCc2ccccn2)ccc1/C=C/c1cc(/C=C/c2ccc3cc[nH]c3c2)[nH]n1`, the IC50 is 660 nM.
The same measure, in the same setting: the figure for `COc1cc(/C=C/C(=O)CC(=O)/C=C/c2ccc3cc[nH]c3c2)ccc1O` is 440 nM; for `COc1cc(/C=C/C(=O)CC(=O)/C=C/c2cccc(O)c2OC)ccc1O` it is 710 nM; for `COc1cc(/C=C/C(=O)CC(=O)/C=C/c2ccco2)ccc1O` it is 2000 nM.
Regarding `COc1cc(/C=C/C(=O)CC(=O)/C=C/c2c(O)cccc2OC)ccc1O`, the IC50 came out at 910 nM.
For `COc1cc(/C=C/C(=O)CC(=O)/C=C/c2cccc(OC)c2O)ccc1O`, the 50% inhibitory concentration (IC50) came to 690 nM.
For `COc1cc(/C=C/C(=O)CC(=O)/C=C/c2cc(O)ccc2OC)ccc1O`, the half-inhibitory concentration (IC50) was 600 nM.
In the case of `COc1cc(OCC2CCCO2)ccc1/C=C/C(=O)CC(=O)/C=C/c1ccc2cc[nH]c2c1` (stereo not drawn), the IC50 turned out to be 420 nM.
With `COc1cc(/C=C/C(=O)CC(=O)/C=C/c2ccc(O)cc2OC)ccc1O`, the IC50 is 580 nM.

A word on the IC50: it is the concentration at which inhibition is half-maximal. Broadly, the Tmax is the time at which the peak concentration occurs. By Cmax is commonly meant the highest concentration seen after dosing.
